Results reported in ChEMBL document CHEMBL3351887, “'Click' assembly of glycoclusters and discovery of a trehalose analogue that retards Aβ40 aggregation and inhibits Aβ40-induced neurotoxicity” (Bioorg Med Chem Lett, 2014).

Columns and labels:
[1] = Toxicity in C57BL/6 mouse primary cortical neurons assessed as reduction in cell viability at 240 to 600 uM after 48 hrs by trypan blue dye exclusion assay; type: cell-based; conditions: cerebral cortex neuron
[2] = target: Amyloid-beta precursor protein (Homo sapiens) (UniProt P05067); experiment: Inhibition of amyloid beta-40 aggregation (unknown origin) assessed as beta-sheet at 900 uM after 72 hrs by CD spectra analysis (reference value: 2 to 3%); set-up: scale not given: the % may be the effect or the level left
Sequence of Amyloid-beta precursor protein (Homo sapiens) (P05067 whole entry): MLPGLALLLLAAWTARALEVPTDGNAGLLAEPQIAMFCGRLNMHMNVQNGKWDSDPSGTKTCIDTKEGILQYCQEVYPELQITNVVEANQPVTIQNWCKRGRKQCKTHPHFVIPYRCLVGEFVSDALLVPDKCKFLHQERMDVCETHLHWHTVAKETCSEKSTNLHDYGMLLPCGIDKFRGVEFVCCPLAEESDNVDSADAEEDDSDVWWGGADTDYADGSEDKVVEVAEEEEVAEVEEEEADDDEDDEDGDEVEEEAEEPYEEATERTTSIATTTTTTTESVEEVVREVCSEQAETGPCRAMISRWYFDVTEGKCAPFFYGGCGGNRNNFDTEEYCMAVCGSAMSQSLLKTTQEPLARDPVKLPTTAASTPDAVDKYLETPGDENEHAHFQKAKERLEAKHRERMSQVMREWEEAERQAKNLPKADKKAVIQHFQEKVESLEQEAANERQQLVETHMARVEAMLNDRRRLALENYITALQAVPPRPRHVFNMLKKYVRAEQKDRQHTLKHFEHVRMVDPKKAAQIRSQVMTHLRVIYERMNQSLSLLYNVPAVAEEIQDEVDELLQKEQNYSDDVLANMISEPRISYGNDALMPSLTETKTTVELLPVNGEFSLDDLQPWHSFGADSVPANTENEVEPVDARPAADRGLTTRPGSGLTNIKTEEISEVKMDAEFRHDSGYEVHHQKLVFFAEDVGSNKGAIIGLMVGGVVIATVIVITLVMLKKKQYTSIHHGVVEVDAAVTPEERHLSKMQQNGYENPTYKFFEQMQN
Summary of the method: (§1)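 Low-molecular-weight Aβ40 was prepared by dissolving the peptide in dilute aqueous NaOH (pH 10.5–12) and diluting in phosphate buffer (pH 7.4). It was sonicated for 60 s and ultracentrifuged at 80,000 rpm for 90 min at 4 °C, and the supernatant was used. Compound and Aβ40 were incubated quiescently at pH 7.4 and 37 °C at molar ratios 1:5, 1:1 and 5:1. Secondary-structure fractions were read from CD spectra after 72 h.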

[3] = target: Amyloid-beta precursor protein (Homo sapiens) (UniProt P05067); experiment: Inhibition of amyloid beta-40 aggregation (unknown origin) assessed as alpha-helix at 36 uM after 72 hrs by CD spectra analysis (reference value: 11 to 15%); set-up: scale not given: the % may be the effect or the level left; summary of the method: as §1
[4] = target: Amyloid-beta precursor protein (Homo sapiens) (UniProt P05067); experiment: Inhibition of amyloid beta-40 aggregation (unknown origin) assessed as unordered at 180 uM after 72 hrs by CD spectra analysis (reference value: 82 to 85%); set-up: scale not given: the % may be the effect or the level left; summary of the method: as §1
[5] = Neuroprotective activity in C57BL/6 mouse primary cortical neurons assessed as reduction in amyloid beta-40-induced cell death at 240 uM pre-incubated with amyloid beta-40 for 6 hrs and measured after 48 hrs by trypan blue dye exclusion assay; type: functional, Cerebral cortex neuron; set-up: scale not given: the % may be the effect or the level left
[6] = target: Amyloid-beta precursor protein (Homo sapiens) (UniProt P05067); experiment: Inhibition of amyloid beta-40 aggregation (unknown origin) assessed as beta-sheet at 36 uM after 72 hrs by CD spectra analysis (reference value: 2 to 3%); set-up: scale not given: the % may be the effect or the level left; summary of the method: as §1
[7] = target: Amyloid-beta precursor protein (Homo sapiens) (UniProt P05067); experiment: Inhibition of amyloid beta-40 aggregation (unknown origin) assessed as beta-turns at 180 uM after 72 hrs by CD spectra analysis (reference value: 0%); set-up: scale not given: the % may be the effect or the level left; summary of the method: as §1
[8] = target: Amyloid-beta precursor protein (Homo sapiens) (UniProt P05067); experiment: Inhibition of amyloid beta-40 aggregation (unknown origin) assessed as unordered at 900 uM after 72 hrs by CD spectra analysis (reference value: 82 to 85%); set-up: scale not given: the % may be the effect or the level left; summary of the method: as §1
[9] = target: Amyloid-beta precursor protein (Homo sapiens) (UniProt P05067); experiment: Inhibition of amyloid beta-40 aggregation (unknown origin) assessed as beta-turns at 36 uM after 72 hrs by CD spectra analysis (reference value: 0%); set-up: scale not given: the % may be the effect or the level left; summary of the method: as §1
[10] = target: Amyloid-beta precursor protein (Homo sapiens) (UniProt P05067); experiment: Inhibition of amyloid beta-40 aggregation (unknown origin) assessed as beta-sheet at 180 uM after 72 hrs by CD spectra analysis (reference value: 2 to 3%); set-up: scale not given: the % may be the effect or the level left; summary of the method: as §1
[11] = target: Amyloid-beta precursor protein (Homo sapiens) (UniProt P05067); experiment: Inhibition of amyloid beta-40 aggregation (unknown origin) assessed as alpha-helix at 900 uM after 72 hrs by CD spectra analysis (reference value: 11 to 15%); set-up: scale not given: the % may be the effect or the level left; summary of the method: as §1
[12] = target: Amyloid-beta precursor protein (Homo sapiens) (UniProt P05067); experiment: Inhibition of amyloid beta-40 aggregation (unknown origin) assessed as unordered at 36 uM after 72 hrs by CD spectra analysis (reference value: 82 to 85%); set-up: scale not given: the % may be the effect or the level left; summary of the method: as §1
[13] = target: Amyloid-beta precursor protein (Homo sapiens) (UniProt P05067); experiment: Inhibition of amyloid beta-40 aggregation (unknown origin) assessed as fibril width at 1800 uM for 7 days at pH 7.4 by transmission electron microscopy (reference value: 12.3 +/- 1.2 nanometer)
[14] = Neuroprotective activity in C57BL/6 mouse primary cortical neurons assessed as reduction in amyloid beta-40-induced cell death at 600 uM pre-incubated with amyloid beta-40 for 6 hrs and measured after 48 hrs by trypan blue dye exclusion assay; type: functional, Cerebral cortex neuron; set-up: scale not given: the % may be the effect or the level left
[15] = target: Amyloid-beta precursor protein (Homo sapiens) (UniProt P05067); experiment: Inhibition of amyloid beta-40 aggregation (unknown origin) assessed as alpha-helix at 180 uM after 72 hrs by CD spectra analysis (reference value: 11 to 15%); set-up: scale not given: the % may be the effect or the level left; summary of the method: as §1
[16] = target: Amyloid-beta precursor protein (Homo sapiens) (UniProt P05067); experiment: Inhibition of amyloid beta-40 aggregation (unknown origin) assessed as beta-turns at 900 uM after 72 hrs by CD spectra analysis (reference value: 0%); set-up: scale not given: the % may be the effect or the level left; summary of the method: as §1
[17] = target: Amyloid-beta precursor protein (Homo sapiens) (UniProt P05067); experiment: Inhibition of amyloid beta-40 aggregation (unknown origin) assessed as extension of lag phase of Abeta40 aggregation at 100 uM by ThT fluorescence assay; set-up: scale not given: the % may be the effect or the level left
Summary of the method: (§2)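 Monomer-rich Aβ40 (35 µM, supernatant after NaOH dissolution, sonication and ultracentrifugation) was incubated with 10 nM–100 µM compound in 20 mM phosphate buffer pH 7.4 (I 0.15 M), with 20 µM ThT and 0.007% NaN3, quiescent at 37 °C. Fluorescence (ex 440, em 480 nm) was read every 5 min. Lag time came from an empirical sigmoidal nonlinear-regression fit; mean ± SE of four independent experiments.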

[18] = target: Amyloid-beta precursor protein (Homo sapiens) (UniProt P05067); experiment: Inhibition of amyloid beta-40 aggregation (unknown origin) assessed as extension of lag phase of Abeta40 aggregation by ThT fluorescence assay; summary of the method: as §2

Structure (SMILES) | Activity [1] | Activity [2] | Activity [3] | Activity [4] | Activity [5] | Activity [6] | Activity [7] | Activity [8] | Activity [9] | Activity [10] | Activity [11] | Activity [12] | Activity [13] | Activity [14] | Activity [15] | Activity [16] | Activity [17] | inhibition [18]
OC[C@H]1O[C@H](O[C@H]2O[C@H](CO)[C@@H](O)[C@H](O)[C@H]2O)[C@H](O)[C@@H](O)[C@@H]1O [TREHALOSE] | Non-toxic | 36% | 19% | 5% | 39% | 36% | 33% | 17% | 30% | 36% | 18% | 15% | 11.8 nm | 55% | 26% | 29% |  | 
OC[C@H]1O[C@@H](n2cc(COCC(COCc3cn([C@@H]4O[C@H](CO)[C@@H](O)[C@H](O)[C@H]4O)nn3)(COCc3cn([C@@H]4O[C@H](CO)[C@@H](O)[C@H](O)[C@H]4O)nn3)COCC(COCc3cn([C@@H]4O[C@H](CO)[C@@H](O)[C@H](O)[C@H]4O)nn3)(COCc3cn([C@@H]4O[C@H](CO)[C@@H](O)[C@H](O)[C@H]4O)nn3)COCc3cn([C@@H]4O[C@H](CO)[C@@H](O)[C@H](O)[C@H]4O)nn3)nn2)[C@H](O)[C@@H](O)[C@@H]1O |  |  |  |  |  |  |  |  |  |  |  |  |  |  |  |  | 28% | Dose-dependent effect
